Measured values reported in article PMC8081235 (Biochemistry, 2020).
Substitutions are numbered along the chain they refer to. Where two headings read alike, the source gives them in different places. Values belong to the molecule of their own block, whether it stands above or below them.

What was measured:
[1] = biological target: T1, PLC-γ1 (D1165H) (Rattus norvegicus, UniProt P10686, D1165H); assay: Pilot high-throughput screen of LOPAC1280 with XY-69 in liposomes; type: biochemical
T1 sequence (P10686 1-1290 D1165H): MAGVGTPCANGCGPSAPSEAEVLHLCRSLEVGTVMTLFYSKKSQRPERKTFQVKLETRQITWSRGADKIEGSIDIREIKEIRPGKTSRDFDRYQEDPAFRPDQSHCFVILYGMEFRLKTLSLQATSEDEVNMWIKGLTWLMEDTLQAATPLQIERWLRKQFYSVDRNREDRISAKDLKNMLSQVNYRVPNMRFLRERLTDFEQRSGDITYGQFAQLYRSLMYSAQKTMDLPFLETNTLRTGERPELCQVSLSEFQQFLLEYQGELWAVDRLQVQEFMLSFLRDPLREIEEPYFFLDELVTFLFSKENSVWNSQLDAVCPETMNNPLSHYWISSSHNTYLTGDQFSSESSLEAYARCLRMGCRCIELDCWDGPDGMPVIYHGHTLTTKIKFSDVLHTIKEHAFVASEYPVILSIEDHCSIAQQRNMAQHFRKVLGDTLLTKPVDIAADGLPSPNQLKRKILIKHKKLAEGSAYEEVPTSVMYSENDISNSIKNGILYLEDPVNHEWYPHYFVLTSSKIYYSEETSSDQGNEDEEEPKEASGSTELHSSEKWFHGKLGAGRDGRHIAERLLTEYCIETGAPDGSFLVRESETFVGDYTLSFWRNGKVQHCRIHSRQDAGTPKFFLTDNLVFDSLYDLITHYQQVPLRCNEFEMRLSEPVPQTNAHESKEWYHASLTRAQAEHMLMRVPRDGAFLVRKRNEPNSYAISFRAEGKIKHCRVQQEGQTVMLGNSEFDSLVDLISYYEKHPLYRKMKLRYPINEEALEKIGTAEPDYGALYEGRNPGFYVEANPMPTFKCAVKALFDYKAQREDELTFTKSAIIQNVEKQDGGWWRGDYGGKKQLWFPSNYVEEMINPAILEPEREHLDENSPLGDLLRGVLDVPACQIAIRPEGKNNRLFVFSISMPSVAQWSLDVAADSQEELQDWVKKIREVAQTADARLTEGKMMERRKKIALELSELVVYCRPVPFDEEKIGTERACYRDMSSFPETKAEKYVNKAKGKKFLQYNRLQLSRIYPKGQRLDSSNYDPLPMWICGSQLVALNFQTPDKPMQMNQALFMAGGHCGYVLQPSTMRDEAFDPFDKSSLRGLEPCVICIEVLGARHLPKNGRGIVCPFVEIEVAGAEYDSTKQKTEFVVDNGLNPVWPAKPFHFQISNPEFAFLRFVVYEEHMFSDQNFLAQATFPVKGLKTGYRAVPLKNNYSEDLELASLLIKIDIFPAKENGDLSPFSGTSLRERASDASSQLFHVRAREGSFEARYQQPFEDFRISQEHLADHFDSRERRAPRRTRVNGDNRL
In short: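 Screening was run in duplicate in 384-well format with test compounds at 10 μM. Purified PLC-γ1 (D1165H), 1 nM final, was preincubated 15 min at room temperature, then liposomes were added (final PE 220 μM, PIP₂ 20 μM, XY-69 0.5 μM). After 1 h the reaction was quenched with EGTA, pH 10.3, and read 30 min later (ex 485/em 520 nm). Full-inhibition controls were EGTA 10 mM and aurintricarboxylic acid 50 μM.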

[2] = biological target: T1, PLC-γ1 (D1165H); assay: IC50 measurement with XY-69 in liposomes; type: biochemical; conditions: for inhibition of PLC-γ1: statement in conclusions, relative to ATP
[3] = test system: PLC-δ1; conditions: purified PLC ref 7; cited from earlier work
[4] = test system: PLC-γ1; conditions: purified PLC ref 7; cited from earlier work
[5] = test system: PLC-β2; conditions: purified PLC ref 7; cited from earlier work
[6] = test system: PLCs; conditions: purified enzymes and intact cells; pan-inhibitors ref 24; cited from earlier work
[7] = stated without experiment or reference; cited from earlier work
[8] = Solubility; type: physicochemical
[9] = biological target: T2, wild-type PLC-γ1 (Rattus norvegicus, UniProt P10686); assay: Isothermal titration calorimetry; type: binding; conditions: ITC, 25 °C
T2 sequence (P10686 2-1290): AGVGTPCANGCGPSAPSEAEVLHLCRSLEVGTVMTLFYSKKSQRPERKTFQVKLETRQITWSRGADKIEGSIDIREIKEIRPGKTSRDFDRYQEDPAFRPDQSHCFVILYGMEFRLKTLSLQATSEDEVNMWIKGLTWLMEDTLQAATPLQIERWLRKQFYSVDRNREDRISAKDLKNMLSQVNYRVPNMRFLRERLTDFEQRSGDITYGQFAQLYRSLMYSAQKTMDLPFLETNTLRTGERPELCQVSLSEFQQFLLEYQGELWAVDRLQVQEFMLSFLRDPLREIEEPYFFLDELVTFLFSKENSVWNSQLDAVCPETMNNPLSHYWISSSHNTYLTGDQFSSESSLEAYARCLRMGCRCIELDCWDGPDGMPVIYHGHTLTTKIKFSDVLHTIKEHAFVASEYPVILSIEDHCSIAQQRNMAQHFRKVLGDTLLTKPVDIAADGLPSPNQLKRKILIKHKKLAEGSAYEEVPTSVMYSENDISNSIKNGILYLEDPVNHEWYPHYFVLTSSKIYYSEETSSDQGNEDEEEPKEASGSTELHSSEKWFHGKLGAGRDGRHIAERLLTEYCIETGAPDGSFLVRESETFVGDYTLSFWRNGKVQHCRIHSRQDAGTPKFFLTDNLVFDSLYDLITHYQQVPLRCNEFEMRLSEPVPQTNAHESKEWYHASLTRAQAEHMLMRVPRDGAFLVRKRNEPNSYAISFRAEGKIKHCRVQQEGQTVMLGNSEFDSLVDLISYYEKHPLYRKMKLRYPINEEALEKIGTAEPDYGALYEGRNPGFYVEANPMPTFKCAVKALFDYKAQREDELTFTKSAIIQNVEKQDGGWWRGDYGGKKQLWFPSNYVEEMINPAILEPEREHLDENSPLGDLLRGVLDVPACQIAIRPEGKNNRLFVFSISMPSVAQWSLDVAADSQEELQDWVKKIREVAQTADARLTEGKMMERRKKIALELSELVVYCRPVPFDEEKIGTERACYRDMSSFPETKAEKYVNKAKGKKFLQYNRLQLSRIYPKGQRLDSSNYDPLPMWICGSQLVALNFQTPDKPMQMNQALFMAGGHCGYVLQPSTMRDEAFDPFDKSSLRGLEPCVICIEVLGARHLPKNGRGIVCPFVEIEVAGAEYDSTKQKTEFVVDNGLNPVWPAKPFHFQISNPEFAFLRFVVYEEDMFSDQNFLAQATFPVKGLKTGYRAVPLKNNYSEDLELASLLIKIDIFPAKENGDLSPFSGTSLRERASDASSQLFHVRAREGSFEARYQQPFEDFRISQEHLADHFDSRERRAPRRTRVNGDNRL

[10] = biological target: T3, wild-type PLC-γ1 (Rattus norvegicus, UniProt P10686)
T3 sequence (P10686 1-1290): T1 sequence (P10686 1-1290 D1165H) with H1165D

[11] = test system: PLC-β4; conditions: high concentration (1 mM) ref 39; cited from earlier work
[12] = XY-69 0.5 μM, PIP2 20 μM in liposomes

inhibition by control in pilot screen ([1]; 10 mM, chelates Ca2+ cofactor): Full inhibition
SMILES: O=C(O)CN(CCOCCOCCN(CC(=O)O)CC(=O)O)CC(=O)O [EGTA]

IC50 [2, 12]: 12.7 µM
SMILES: Nc1nc2c(ncn2[C@@H]2O[C@H](COP(=O)(O)OP(=O)(O)OP(=O)(O)O)[C@@H](O)[C@H]2O)c(=O)[nH]1 [GTP]

inhibition of PLC-γ1 [2]: less or no inhibition
SMILES: Nc1ncnc2c1ncn2[C@@H]1O[C@H](COP(=O)(O)O)[C@@H](O)[C@H]1O [AMP]

flagged as inhibitor in pilot screen ([1]; LOPAC1280 at 10 μM): not flagged as an inhibitor
SMILES: COc1ccc2c(c1)CC[C@@H]1[C@@H]2CC[C@]2(C)[C@@H](NCCCCCCN3C(=O)C=CC3=O)CC[C@@H]12 [Hit U73122]
inhibition of phospholipase activity [3]: does not inhibit
inhibition of phospholipase activity [4]: does not inhibit
inhibition of phospholipase activity [5]: does not inhibit

inhibition by control in pilot screen ([1]; 50 μM): Full inhibition
SMILES: O=C(O)C1=CC(=C(c2ccc(O)c(C(=O)O)c2)c2ccc(O)c(C(=O)O)c2)C=CC1=O [ATA, aurintricarboxylic acid]
direct inhibition of PLCs [6]: direct inhibitors
cell permeability [7]: not cell permeable

solubility in aqueous buffer [8]: poor solubility
SMILES: O=C1Nc2cc(Br)ccc2/C1=C1/Nc2ccccc2/C1=N\O [Hit-1, 6-bromoindirubin-3′-oxime]
cell permeability [7]: cell permeable

SMILES: Nc1ncnc2c1ncn2[C@@H]1O[C@H](COP(=O)(O)OP(=O)(O)OP(=O)(O)O)[C@@H](O)[C@H]1O [ATP, adenosine triphosphate]
Kd [9]: 2.6 µM
reduction of Vmax ([10]; 5 μM ATP present): 4.1 fold
change of KM ([10]; 1.5 and 5 μM ATP present): essentially unchanged
inhibition [11]: inhibit
IC50 [2]: 0.19 µM
cell permeability [7]: not cell permeable

IC50 [2, 12]: 4.3 µM
inhibition of PLC-γ1 [2]: less or no inhibition
SMILES: Nc1ncnc2c1ncn2[C@@H]1O[C@H](COP(=O)(O)OP(=O)(O)O)[C@@H](O)[C@H]1O [ADP]
